Assay results: article PMC10210236 (ACS Omega, 2023)
“Also recorded” adds a separate entry of the source.

What was measured:
Sk-Mel28 cells = experiment: Flow cytometric analysis of cell cycle; format: cell-based, human; conditions: 48 h, concentration approx. IC50
2008 cells = experiment: Flow cytometric analysis of cell cycle; format: cell-based, human; conditions: 48 h, concentration approx. IC50
[1] = system: 2008, C13*, and Sk-Mel28 cell lines; experiment: Flow cytometric analysis of cell cycle, statement for all three lines; format: cell-based, human; conditions: 48 h, versus untreated
C13* cells = experiment: Flow cytometric analysis of cell cycle; format: cell-based, human; conditions: 48 h, concentration approx. IC50
[2] = Dissolution / intrinsic dissolution rate of pellets in pH 1.2; format: physicochemical; conditions: neat drug; for pure drug dissolution value: gastric pH 1.2 (0.1 N HCl)
How it was run: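 Run in 0.1 N HCl, pH 1.2, simulating gastric conditions, in a 500 mL medium over 3 h with sampling from 15 to 180 min. Read-outs were cumulative amount dissolved and intrinsic dissolution rate, quantified separately for each drug component from the salt. Salt batch was scaled up by ethanol drop grinding, with phase purity checked by PXRD profile fitting. Leftover solids were characterized afterwards.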

[3] = Equilibrium solubility / slurry experiment at pH 1.2, phase of residue; format: physicochemical; conditions: pH 1.2 (0.1 N HCl)
How it was run: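 Equilibrium slurry of salt or free base in 0.1 N HCl, pH 1.2. Undissolved residue was characterized by DSC, TGA, PXRD profile fitting against the single-crystal structure, FESEM morphology, and FESEM-EDX chloride content to detect phase conversion, such as hydrochloride formation.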

[4] = system: BRAF^V600E melanoma cells Sk-Mel28; experiment: Cytotoxicity screening; format: cell-based; conditions: Homo sapiens, SK-MEL-28
How it was run: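 Sk-Mel28 (human BRAF V600E melanoma) cells treated with test compound across a dose–response range. Survival percentage relative to control was read, and IC50 was taken from the curve. Two separate experiments were each run in duplicate, reported as mean ± SEM.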

[5] = cited from earlier work
[6] = system: ovarian cancer cell lines (A2780, 2008, A2780/CP, C13*); experiment: Cytotoxicity screening, ovarian lines taken together; format: cell-based; conditions: Homo sapiens, read-out: IC50 range in ovarian cancer cell lines

Row | SMILES | cells in G0G1 phase (Sk-Mel28 cells) [%] | cells in G2/M phase (Sk-Mel28 cells) [%] | cells in S phase (Sk-Mel28 cells) [%] | hypodiploid cells (sub-G1) (Sk-Mel28 cells) [%] | cells in G0G1 phase (2008 cells) [%] | cells in G2/M phase (2008 cells) [%] | cells in S phase (2008 cells) [%] | hypodiploid cells (2008 cells) [%] | cells in G0G1 phase (C13* cells) [%] | cells in G2/M phase (C13* cells) [%] | cells in S phase (C13* cells) [%] | hypodiploid cells (sub-G1) (C13* cells) [%] | pure drug dissolution value [2] [mg cm^–2 min^–1] | solubility of the phase formed at pH 1.2 (in words) [3] | other results
1 | CC(C)(C)c1nc(-c2cccc(NS(=O)(=O)c3c(F)cccc3F)c2F)c(-c2ccnc(N)n2)s1 [DBF, dabrafenib] | 65.11 | 4.53 | 3.95 | 23.46 | 63.91 | 10.76 | 3.53 | 19.32 | 68.48 | 5.28 | 4.60 | 19.32 | 80 |  | fold increase of hypodiploid cells [1]: ~4 fold; cumulative drug dissolved, saturation value ([2]; pH 1.2, 500 mL): 12.18 mg/L
2 | Cc1[nH]c2ccccc2c1CCNCc1ccc(/C=C/C(=O)NO)cc1.Cl [PAN·HCl] |  |  |  |  |  |  |  |  |  |  |  |  |  | high solubility | 
3 | Cc1[nH]c2ccccc2c1CCNCc1ccc(/C=C/C(=O)NO)cc1 [PAN, panobinostat] | 42.53 | 18.73 | 5.17 | 30.07 | 37.98 | 9.99 | 6.78 | 42.32 | 47.46 | 10.27 | 6.85 | 30.15 | 10 |  | IC50 [4]: 45.3 ± 12 nM; pKa (indole NH) [5]: 8.4; IC50 [6]: 4 to 9 nM; cumulative drug dissolved at 15 min ([2]; pH 1.2, 500 mL, 15 min): 4.60 mg/L; cumulative drug dissolved at 180 min ([2]; pH 1.2, 500 mL, 180 min): 20.81 mg/L
4 | CC(C)(C)c1nc(-c2cccc(NS(=O)(=O)c3c(F)cccc3F)c2F)c(-c2ccnc(N)n2)s1.O [DBF·MH] |  |  |  |  |  |  |  |  |  |  |  |  |  | comparatively less soluble; also recorded: very poor | 
